Assay [1] deals with T1, Cathepsin K (Homo sapiens, UniProt P43235).
T1 sequence (P43235 whole entry): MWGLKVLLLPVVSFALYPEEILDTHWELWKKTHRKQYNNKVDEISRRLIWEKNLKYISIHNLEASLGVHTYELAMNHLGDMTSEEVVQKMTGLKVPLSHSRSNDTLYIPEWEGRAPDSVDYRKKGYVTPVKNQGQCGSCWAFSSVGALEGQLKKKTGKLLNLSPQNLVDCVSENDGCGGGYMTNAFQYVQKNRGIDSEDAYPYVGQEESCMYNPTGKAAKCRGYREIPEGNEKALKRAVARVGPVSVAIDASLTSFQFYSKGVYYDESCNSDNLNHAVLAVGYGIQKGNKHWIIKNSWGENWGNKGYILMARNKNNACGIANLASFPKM
Kind of assay: Inhibition of human cathepsin K using Z-Leu-Arg-AMC as substrate after 80 mins by fluorimetric analysis.

In assay [2] the target is T2, Cathepsin K (Homo sapiens) (UniProt P43235).
T2 sequence (whole entry): T1 sequence (P43235 whole entry)
Put plainly: Inhibition of human cathepsin K using Z-Leu-Arg-AMC as substrate by fluorimetric analysis. As to conditions: TDE = time-dependent effect. In short, it runs like this:
(§1)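 Human enzyme activity was followed with a chromogenic or fluorogenic peptide substrate, in duplicate experiments at five or more inhibitor concentrations. Mean steady-state rates were plotted against inhibitor concentration and fitted by nonlinear regression to give IC50. IC50 was then corrected to zero substrate concentration to give Ki. Standard errors of the regression are reported.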

For assay [3], the target named is T3, Cathepsin B (Homo sapiens, UniProt P07858). Kind of assay: Inhibition of human cathepsin B using Z-Arg-Arg-pNA as substrate by spectrophotometric analysis. The following applies: TDE = time-dependent effect. In a few lines:
as §1

Assay [4] concerns the target T3, Cathepsin B. Put plainly: Inhibition of human cathepsin B using Z-Arg-Arg-pNA as substrate after 80 mins by spectrophotometric analysis.
The target in assay [5] is T4, Cathepsin S (Homo sapiens, UniProt P25774). Kind of assay: Inhibition of human cathepsin S using Z-Phe-Val-Arg-pNA as substrate after 80 mins by spectrophotometric analysis.
The target of assay [6] is T5, Cathepsin F (Homo sapiens, UniProt Q9UBX1).
T5 sequence (Q9UBX1 whole entry): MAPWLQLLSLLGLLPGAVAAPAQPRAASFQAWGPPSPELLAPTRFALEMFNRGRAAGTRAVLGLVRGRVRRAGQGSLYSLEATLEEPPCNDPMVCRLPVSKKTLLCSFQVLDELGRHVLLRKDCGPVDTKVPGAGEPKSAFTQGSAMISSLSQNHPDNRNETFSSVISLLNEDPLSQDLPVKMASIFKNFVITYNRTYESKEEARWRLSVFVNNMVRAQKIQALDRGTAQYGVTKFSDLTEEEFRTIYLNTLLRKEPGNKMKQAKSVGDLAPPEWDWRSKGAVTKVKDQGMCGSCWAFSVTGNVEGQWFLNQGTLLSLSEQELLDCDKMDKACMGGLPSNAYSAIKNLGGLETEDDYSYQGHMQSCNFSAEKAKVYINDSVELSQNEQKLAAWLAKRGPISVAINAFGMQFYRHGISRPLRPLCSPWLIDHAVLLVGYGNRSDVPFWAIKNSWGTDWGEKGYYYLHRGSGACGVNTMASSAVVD
Put plainly: Inhibition of human recombinant cathepsin F using Z-Phe-Arg-AMC as substrate by fluorimetric analysis. In short, it runs like this:
as §1

Assay [7] addresses T6, Procathepsin L (Homo sapiens, UniProt P07711). Put plainly: Inhibition of human cathepsin L using Z-Phe-Arg-pNA as substrate by spectrophotometric analysis. The following applies: TDE = time-dependent effect. In a few lines: as §1
Target sequence in this assay (P07711 114-333 limits assumed): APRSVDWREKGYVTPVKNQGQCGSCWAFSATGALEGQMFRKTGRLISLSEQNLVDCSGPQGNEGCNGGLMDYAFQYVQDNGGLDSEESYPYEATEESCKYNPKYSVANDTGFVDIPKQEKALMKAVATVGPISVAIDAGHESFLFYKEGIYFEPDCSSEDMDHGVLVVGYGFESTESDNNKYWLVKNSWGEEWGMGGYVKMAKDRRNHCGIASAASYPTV
Assay [8] concerns the target T6, Procathepsin L. Kind of assay: Inhibition of human cathepsin L using Z-Phe-Arg-pNA as substrate after 80 mins by spectrophotometric analysis.
Target sequence in this assay (P07711 whole entry): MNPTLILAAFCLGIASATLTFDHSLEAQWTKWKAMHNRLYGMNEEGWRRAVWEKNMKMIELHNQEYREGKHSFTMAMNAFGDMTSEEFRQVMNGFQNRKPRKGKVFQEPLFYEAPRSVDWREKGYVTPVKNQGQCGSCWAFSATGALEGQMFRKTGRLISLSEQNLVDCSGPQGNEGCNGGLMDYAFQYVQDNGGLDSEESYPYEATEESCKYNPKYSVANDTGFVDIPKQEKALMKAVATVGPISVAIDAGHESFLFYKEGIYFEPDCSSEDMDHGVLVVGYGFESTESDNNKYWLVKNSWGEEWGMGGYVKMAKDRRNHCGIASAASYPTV
For assay [9], the target named is T4, Cathepsin S. Kind of assay: Inhibition of human cathepsin S using Z-Phe-Val-Arg-pNA as substrate after 10 mins by spectrophotometric analysis.
The target in assay [10] is T5, Cathepsin F. Kind of assay: Inhibition of human recombinant cathepsin F using Z-Phe-Arg-AMC as substrate after 8 min by fluorimetric analysis.
Assay [11] has as its target T1, Cathepsin K. Kind of assay: Inhibition of human cathepsin K using Z-Leu-Arg-AMC as substrate after 10 mins by fluorimetric analysis.
In assay [12] the target is T3, Cathepsin B. Put plainly: Inhibition of human cathepsin B using Z-Arg-Arg-pNA as substrate after 10 mins by spectrophotometric analysis.
The target of assay [13] is T6, Procathepsin L. Kind of assay: Inhibition of human cathepsin L using Z-Phe-Arg-pNA as substrate after 10 mins by spectrophotometric analysis.
Target sequence in this assay (P07711 whole entry): as above

For orientation: Ki means the dissociation constant of the complex between target and ligand, obtained from inhibition or displacement.

T4 sequence (P25774 whole entry): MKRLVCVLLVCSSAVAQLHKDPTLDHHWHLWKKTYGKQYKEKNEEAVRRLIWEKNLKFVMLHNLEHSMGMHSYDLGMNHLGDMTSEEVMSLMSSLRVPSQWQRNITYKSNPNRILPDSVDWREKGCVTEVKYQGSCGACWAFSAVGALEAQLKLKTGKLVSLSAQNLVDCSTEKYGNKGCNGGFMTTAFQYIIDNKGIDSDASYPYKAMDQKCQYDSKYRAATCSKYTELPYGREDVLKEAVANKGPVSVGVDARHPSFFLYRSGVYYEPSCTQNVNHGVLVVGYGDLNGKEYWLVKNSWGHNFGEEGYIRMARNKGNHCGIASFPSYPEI

For `CC(C)CS(=O)(=O)C[C@H](NC(=O)c1ccccc1)C(=O)N(C)N(C)C#N`, the Ki in [1] worked out at 0.00066 µM; in [4], 0.0058 µM; in assay [5] it was 0.00055 µM; in assay [6], 0.021 µM; in assay [8] it was 0.015 µM. In addition, the inhibition result in assay [2], in assay [3] and in [7] was “tde” each time.
As for `CC(C)CS(=O)(=O)C[C@H](NC(=O)c1ccccc1)C(=O)NCC#N`, the Ki in assay [9] was 0.033 µM; in assay [10] it was above 40 µM; in assay [11], above 40 µM; in [12], 24 µM; in assay [13], 37 µM.
Turning to `CC(C)CS(=O)(=O)CC(NC(=O)c1ccccc1)C(=O)NCC#N` (racemic), the Ki was 0.04 µM in [9]; above 40 µM in assay [10]; above 40 µM in assay [11]; 40 µM in [12]; above 40 µM in assay [13].
As to `CC(C)CS(=O)(=O)CC(NC(=O)c1cccs1)C(=O)NCC#N` (racemic), the inhibitory constant (Ki) is 0.045 µM in assay [9]; above 40 µM in assay [10]; above 40 µM in assay [11]; 24 µM in assay [12]; above 40 µM in [13].
As to `CC(C)CS(=O)(=O)CC(NC(=O)c1ccc(-c2ccccc2)s1)C(=O)NCC#N` (racemic), the Ki in [9] is 0.061 µM; in assay [10] it was above 4 µM; in [11], above 4 µM; in [12], 5.1 µM; in assay [13], above 4 µM.
On to `CC(C)CS(=O)(=O)CC(NC(=O)c1cc(-c2ccccc2)cs1)C(=O)NCC#N` (racemic), for which the Ki in assay [9] is 0.06 µM; in assay [10], above 4 µM; in assay [11], above 4 µM; in assay [12] it was 6.4 µM; in assay [13], above 4 µM.
On to `CC(C)CS(=O)(=O)CC(NC(=O)c1ccc(-c2ccsc2)s1)C(=O)NCC#N` (racemic), for which the Ki is 0.061 µM in assay [9]; above 4 µM in assay [10]; above 4 µM in assay [11]; 5.4 µM in [12]; above 4 µM in [13].
As for `CC(C)CS(=O)(=O)CC(NC(=O)c1ccc(-c2nnn[nH]2)s1)C(=O)NCC#N` (racemic), the inhibition constant (Ki) is 0.076 µM in assay [9]; above 4 µM in assay [10]; above 4 µM in assay [11]; 34 µM in assay [12]; above 4 µM in assay [13].
Turning to `CC(C)CS(=O)(=O)CC(NC(=O)c1ccc(-c2cccs2)cc1)C(=O)NCC#N` (racemic), the Ki in assay [9] was 0.2 µM; in assay [10], above 4 µM; in assay [11], above 4 µM; in assay [12], 3.9 µM; in [13] it was above 4 µM.
Regarding `CC(C)CS(=O)(=O)CC(NC(=O)c1ccc(-c2cccs2)s1)C(=O)NCC#N` (racemic), the Ki is 0.094 µM in [9]; 3.2 µM in assay [10]; 1.1 µM in assay [11]; 3.4 µM in assay [12]; above 4 µM in [13].
In the case of `CC(C)CS(=O)(=O)CC(NC(=O)c1cc2ccccc2s1)C(=O)NCC#N` (racemic), the Ki in assay [9] is 0.089 µM; in [10], above 4 µM; in [11], above 4 µM; in assay [12] it was 6.8 µM; in assay [13], above 4 µM.
Take `CC(C)CS(=O)(=O)CC(NC(=O)c1cc2ccsc2s1)C(=O)NCC#N` (racemic): the Ki is 0.1 µM in assay [9]; above 4 µM in [10]; above 4 µM in assay [11]; 7.2 µM in assay [12]; above 4 µM in assay [13].

(Values after ChEMBL document CHEMBL2150851, “Selective nitrile inhibitors to modulate the proteolytic synergism of cathepsins S and F” (J Med Chem, 2012).)
